Assay results published in ChEMBL document CHEMBL1124899 (J Med Chem, 1990).

Key:
Format in all cases: cell membranes, Membrane
[1] = biological target: D(1A) dopamine receptor (Rattus norvegicus, UniProt P18901); test: Compound was evaluated for the inhibition of [3H]-SCH- 23390 binding to Dopamine receptor D1 of rat striatal membranes
Procedure, shortened: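 Rat striatum homogenized in Tris-HCl pH 7.4, pellet washed twice at 20,000g and resuspended at 3.5 mg wet weight/mL in 50 mM Tris-HCl with 120 mM NaCl, 5 mM KCl, 2 mM CaCl2, 1 mM MgCl2. Triplicates, three separate days. IC50 by log-probit analysis.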

[2] = biological target: T1, D(2) dopamine receptor (Rattus norvegicus, UniProt P61169); test: Compound was evaluated for the inhibition of [3H]spiperone binding to dopamine receptor D2 of rat striatal membranes
Procedure, shortened: (§1)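 Rat striatal membranes were washed twice at 20,000g and suspended at 3.5 mg wet weight/mL in 50 mM Tris-HCl pH 7.4 with 120 mM NaCl, 5 mM KCl, 2 mM CaCl2, 1 mM MgCl2. Displacement of 0.1 nM [3H]spiperone (final) by 6-7 concentrations of test drug. Nonspecific binding defined with 1 μM (+)-butaclamol. Triplicates, repeated on three days. IC50 from log-probit plot.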

[3] = biological target: T1, D(2) dopamine receptor; test: Compound was evaluated for the inhibition of [3H]spiperone binding to Dopamine receptor D2 of rat striatal membranes; procedure, shortened: as §1

T1 sequence (P61169 whole entry): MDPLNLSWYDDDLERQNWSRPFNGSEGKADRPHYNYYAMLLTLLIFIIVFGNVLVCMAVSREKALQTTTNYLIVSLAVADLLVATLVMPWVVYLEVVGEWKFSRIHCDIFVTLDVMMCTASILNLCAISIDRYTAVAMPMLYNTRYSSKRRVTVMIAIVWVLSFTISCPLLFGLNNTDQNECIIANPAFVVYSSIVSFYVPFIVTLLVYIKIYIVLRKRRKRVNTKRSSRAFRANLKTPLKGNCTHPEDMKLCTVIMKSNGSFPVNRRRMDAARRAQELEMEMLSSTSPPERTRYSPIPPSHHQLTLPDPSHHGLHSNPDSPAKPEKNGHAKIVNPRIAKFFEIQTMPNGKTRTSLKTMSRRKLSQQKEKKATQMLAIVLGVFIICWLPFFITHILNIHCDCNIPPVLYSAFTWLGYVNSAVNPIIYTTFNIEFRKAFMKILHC
D(1A) dopamine receptor, sequence (P18901 whole entry): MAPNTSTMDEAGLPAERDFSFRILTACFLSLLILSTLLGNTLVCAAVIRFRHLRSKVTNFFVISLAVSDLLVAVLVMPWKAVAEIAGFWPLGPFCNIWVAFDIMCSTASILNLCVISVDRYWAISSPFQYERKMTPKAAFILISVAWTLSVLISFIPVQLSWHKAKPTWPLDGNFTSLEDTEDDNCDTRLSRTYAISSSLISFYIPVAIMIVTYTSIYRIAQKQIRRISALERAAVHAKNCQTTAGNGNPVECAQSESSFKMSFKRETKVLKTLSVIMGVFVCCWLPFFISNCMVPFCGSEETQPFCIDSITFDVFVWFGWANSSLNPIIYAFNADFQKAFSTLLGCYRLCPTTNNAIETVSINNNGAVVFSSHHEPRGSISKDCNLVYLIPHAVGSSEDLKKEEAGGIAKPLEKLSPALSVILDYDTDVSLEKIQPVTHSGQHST

| SMILES | IC50 [1] | IC50 [2] | IC50 [3] |
| --- | --- | --- | --- |
| CCCN(CCc1ccccc1)CCc1ccc(O)c(F)c1 | 38 µM | 0.58 µM | – |
| CCCN(CC)CCc1ccc(F)c(O)c1 | 11.1 µM | 1.97 µM | – |
| CCN(CCc1ccccc1)CCc1ccc(F)c(O)c1 | 8 µM | – | – |
| CCCN(CCC)CCc1ccc(F)c(O)c1 | 11.4 µM | 0.95 µM | – |
| CCCN(CCc1ccccc1)CCc1ccc(F)c(O)c1 | 10.9 µM | 0.25 µM | – |
| NCCc1ccc(F)c(O)c1 | 6.15 µM | – | 4.64 µM |
